# Measurements from different studies.
# Each line is one published result; the experiments were not run side by side.
# Read-out: microbial growth
SMILES,organism,assay,test system,conditions,MIC
CCCCCCCCCCCCCCSC[C@@H]1O[C@@H](O[C@@H]2[C@@H](O)[C@H](O[C@@H]3O[C@@H](CN)[C@H](O)[C@@H](O)[C@@H]3N)[C@@H](N)C[C@H]2N)[C@@H](O)[C@H](N)[C@H]1O,Listeria monocytogenes,,ATCC19115,,0.5 to 1 µg/mL
O=C(Cc1ccc(O)c(O)c1)NCCCCCCCC[P+](c1ccccc1)(c1ccccc1)c1ccccc1.[Br-],Cryptococcus neoformans,broth dilution,ATCC208821,24 h,> 32 µg/mL
CC(C)Oc1c(NC(=O)c2ccc(NC(=O)c3ccc(NC(=O)[C@H](CC(N)=O)NC(=O)c4ccc(NC(=O)c5ccc(C#N)cn5)cc4)cc3)c(OC(C)C)c2O)ccc(C(=O)O)c1O,Proteus vulgaris,,DSM2140,,1 µg/mL
O=C(CCCCCCCCCC[P+](c1ccccc1)(c1ccccc1)c1ccccc1)Nc1cc(O)c(O)c(O)c1.[Br-],Cryptococcus neoformans,broth dilution,ATCC208821,24 h,4 µg/mL
CCCCCCCCCCCCS(=O)(=O)C[C@@H]1O[C@@H](O[C@@H]2[C@@H](O)[C@H](O[C@@H]3O[C@@H](CN)[C@H](O)[C@@H](O)[C@@H]3N)[C@@H](N)C[C@H]2N)[C@@H](O)[C@H](N)[C@H]1O,Listeria monocytogenes,,ATCC19115,,4 to 8 µg/mL
CCCCCCC/C=C/C(=O)N1C(=O)/C(=C(\O)C2CCNCC2)C(=O)C1CC(C)C (stereo not drawn),Proteus vulgaris,,ATCC33420,,200 µg/mL
C/C(=C\c1ccc(C#N)cc1)C(=O)Nc1ccc(C(=O)N[C@@H](CC(N)=O)C(=O)Nc2ccc(C(=O)Nc3ccc(C(=O)Nc4ccc(C(=O)O)cc4)c(O)c3OC(C)C)cc2)cc1,Proteus vulgaris,,DSM2140,,≤ 0.03 µg/mL
CCCCCCC/C=C/C(=O)N1CC(=O)/C(=C(\C)O)C1=O,Proteus vulgaris,,ATCC33420,,> 200 µg/mL
OC(CN1CCOCC1)(Cn1cncn1)c1ccc(F)cc1F (stereo not drawn),Nakaseomyces glabratus,broth dilution,ATCC2001,48 h,31.3 µg/mL
O=C(O)c1cn(C2CC2)c2cc(N3CCNCC3)c(F)cc2c1=O,Proteus vulgaris,,DSM2140,,≤ 0.03 µg/mL
O=C(CCc1ccc(O)c(O)c1)NCCCCCCCC[P+](c1ccccc1)(c1ccccc1)c1ccccc1.[Br-],Cryptococcus neoformans,broth dilution,ATCC208821,24 h,> 32 µg/mL
C[C@@H]1[C@H](O)[C@@H](C)/C=C/C=C/C=C/C=C/C=C/C=C/C=C/[C@H](O[C@@H]2O[C@H](C)[C@@H](O)[C@H](N)[C@@H]2O)C[C@@H]2O[C@](O)(C[C@@H](O)C[C@@H](O)[C@H](O)CC[C@@H](O)C[C@@H](O)CC(=O)O[C@H]1C)C[C@H](O)[C@H]2C(=O)O,Cryptococcus neoformans,,ATCC90113,,0.68 µM
CC(C)Oc1c(NC(=O)c2ccc(NC(=O)[C@H](CC(N)=O)NC(=O)c3ccc(NC(=O)c4ccc(C#N)s4)cc3)cc2)ccc(C(=O)Nc2ccc(C(=O)O)cc2)c1O,Proteus vulgaris,,DSM2140,,0.06 µg/mL
CCCCCCC/C=C/C(=O)N1C(=O)/C(=C(\O)c2ccc(O)cc2)C(=O)C1CC(C)C (stereo not drawn),Proteus vulgaris,,ATCC33420,,> 200 µg/mL
CCCCCCCCCCCN1CCN(CC(O)(Cn2cncn2)c2ccc(F)cc2F)CC1 (stereo not drawn),Nakaseomyces glabratus,broth dilution,ATCC2001,48 h,3.9 µg/mL
CCCCC(=O)N1C(=O)/C(=C(/C)O)C(=O)C1CC(C)C (stereo not drawn),Proteus vulgaris,,ATCC33420,,> 200 µg/mL
CC(C)Oc1c(NC(=O)c2ccc(NC(=O)[C@H](CC(N)=O)NC(=O)c3ccc(NC(=O)c4ccc(C#N)cn4)cc3)cc2)ccc(C(=O)Nc2ccc(C(=O)O)cc2)c1O,Proteus vulgaris,,DSM2140,,0.06 µg/mL
CCCCCCC/C=C/C(=O)N1C(=O)/C(=C(/C)O)C(=O)C1CCCCN (stereo not drawn),Proteus vulgaris,,ATCC33420,,> 200 µg/mL
O=C(Nc1ccc2c(c1)OC(F)(F)O2)Nc1ccc(Cl)c(C(F)(F)F)c1,Listeria monocytogenes,,,,0.3 µM
O=C(Cc1cc(O)c(O)c(O)c1)NCCCCCCCC[P+](c1ccccc1)(c1ccccc1)c1ccccc1.[Br-],Cryptococcus neoformans,broth dilution,ATCC208821,24 h,> 32 µg/mL
CCCCCCC/C=C/C(=O)N1C(=O)/C(=C(/C)O)C(=O)C1Cc1ccc(OC(C)(C)C)cc1 (stereo not drawn),Proteus vulgaris,,ATCC33420,,> 200 µg/mL
